Source: ChEMBL document CHEMBL1151246, “New crinine-type alkaloids with inhibitory effect on induction of inducible nitric oxide synthase from Crinum yemense” (J Nat Prod, 2004)

Experiments:
[1] = tested on: Macrophage; assay: Inhibition of LPS-induced NO production in ddY mouse macrophages at 1 uM after 20 hrs by Griess reagent assay relative to control; format: functional
Summary of the method: (§1)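 Thioglycolate-elicited peritoneal macrophages from male ddY mice were precultured 1 h; nonadherent cells were washed off. Adherent cells (5 × 10⁵/well, RPMI 1640 with 5% FCS) were exposed 20 h to 10 μg/mL LPS with compound (1–100 μM, 0.5% DMSO final). Nitrite in the medium was measured with Griess reagent. Inhibition = (A−B)/(A−C) × 100 against LPS-only and unstimulated wells; IC50 was read graphically, N = 4, means ± SEM.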

[2] = tested on: Macrophage; assay: Inhibition of LPS-induced NO production in ddY mouse macrophages at 10 uM after 20 hrs by Griess reagent assay relative to control; format: functional; summary of the method: as §1
[3] = tested on: Macrophage; assay: Inhibition of LPS-induced NO production in ddY mouse macrophages at 3 uM after 20 hrs by Griess reagent assay relative to control; format: functional; summary of the method: as §1
[4] = tested on: Macrophage; assay: Inhibition of LPS-induced NO production in ddY mouse macrophages at 30 uM after 20 hrs by Griess reagent assay relative to control; format: functional; summary of the method: as §1
[5] = tested on: Macrophage; assay: Inhibition of LPS-induced NO production in ddY mouse macrophages after 20 hrs by Griess reagent assay; format: functional, cell-based; summary of the method: as §1
[6] = tested on: Macrophage; assay: Inhibition of LPS-induced NO production in ddY mouse macrophages at 100 uM after 20 hrs by Griess reagent assay relative to control; format: functional; summary of the method: as §1

IC50 [5] | SMILES | inhibition at 1 µM [1] | inhibition at 10 µM [2] | inhibition at 3 µM [3] | inhibition at 30 µM [4] | inhibition at 100 µM [6]
24 µM | O[C@H]1C=C[C@]23c4cc5c(cc4CN(C[C@@H]2O)[C@H]3C1)OCO5 | 3.1% | 28.6% | 7.4% | 55.6% | 82%
 | OC1c2cc3c(cc2[C@]24C=C[C@@H](O)C[C@@H]2N1C[C@H]4O)OCO3 (mixture of isomers) [YEMENINE C] | 9.7% | 0.5% | 1.6% | 18.3% | 31.3%
15 µM | O=C(/C=C/c1ccc(O)c(O)c1)OCCc1ccccc1 [CAFFEIC ACID PHENETHYL ESTER] | 3.8% | 68.2% | 1.4% | 93.7% | 99.6%
7.4 µM | N=C(N)NCCSSCCNC(=N)N [GUANIDINOETHYLDISULFIDE] | 6.2% | 57.9% | 24.4% | 89.7% | 97.9%
57 µM | CNC(=N)NCCC[C@H](N)C(=O)O [TILARGININE] | 5.9% | 15% | 10.3% | 34.1% | 63.1%
 | c1ccc2c(c1)ncc1cc3c(cc12)OCO3 [TRISPHAERIDINE] | -7.1% | -3.4% | -6.9% | -7% | 0.3%
 | O[C@@H]1C=C[C@]23CCN(Cc4cc5c(cc42)OCO5)[C@H]3C1 [VITTATINE] | -0.2% | 7.1% | -12.5% | 13.1% | 42.4%
4.9 µM | CC(=O)O[C@H]1C=C[C@]23c4cc5c(cc4CN(C[C@@H]2O)[C@H]3C1)OCO5 [YEMENINE A] | 10.4% | 69% | 38.1% | 93% | 98.5%

SMILES | IC50 [5] | inhibition at 1 µM [1] | inhibition at 10 µM [2] | inhibition at 3 µM [3] | inhibition at 30 µM [4] | inhibition at 100 µM [6]
CO[C@H]1C=C[C@@]23c4cc5c(cc4CN(C[C@@H]2O)[C@H]3C1)OCO5 | 1.8 µM | 8.1% | 30.2% | 7.8% | 65.2% | 86.1%
CO[C@H]1C=C[C@]23c4cc5c(cc4C(O)N(C[C@H]2O)[C@H]3C1)OCO5 (mixture of isomers) | 5.4 µM | -11.2% | 6.3% | -23.1% | 30.3% | 69.5%
CO[C@H]1[C@@H](OC)C[C@H](C)[C@@H](OC)C2=CC(=O)C=C(NC(=O)/C(C)=C/C=C/[C@H](OC)[C@@H](OC(N)=O)/C(C)=C/[C@@H]1C)C2=O [HERBIMYCIN] | 0.094 µM | 48% |  | 77% |  | 
O[C@H]1[C@H]2c3cc4c(cc3CN3CCC(=C[C@@H]1O)[C@H]23)OCO4 [LYCORINE] | 2.5 µM | 0% | 20.6% | 2.8% | 54.4% | 91.4%
